Screens: PubChem BioAssay, The Scripps Research Institute Molecular Screening Center
bovine MsrA act: activators of bovine methionine sulfoxide reductase A | activation, % at 10.6 µM | purified bovine MsrA, absorbance read-out | AID 602163 | 360,000 compounds, 0.3% hits; in the data active means activation above about 7.5%
Tb MetRS inh: blocks T. brucei methionyl-tRNA synthetase activity; purified T. brucei MetRS, ATP depletion, Kinase-Glo luminescence; inhibition, % at 11.9 µM; 360,000 compounds, 0.4% hits;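 active means inhibition above a per-plate cutoff of the control wells' mean inhibition plus 3 SD, cut at about 5.5% in these data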
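Material: parasite MetRS enzyme / Replication: singlicate, one well per compound / Signal: luminescence of leftover ATP / Schedule: 2 h aminoacylation at 25 °C after 15 min preincubation / Medium: HEPES-MgCl2-KCl buffer plus DTT, spermine, BSA, pyrophosphatase / Doses: 11.9 µM single point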
procasp7 counter: activates human procaspase-7, counter-screen for procaspase-3 activators. recombinant procaspase-7, Ac-DEVD-pNA absorbance 405 nm; D23A/D198A/D206A triple mutant, cannot self-cleave; scale: DMSO 0, 5 µM enzyme 100. activation, % at 8.5 µM. 330,000 compounds, 0.093% hits;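 active means percent activation above the screen-wide mean plus 3 SD, cut at about 25% in these data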
Target sequence (P55210 whole entry D23A/D198A/D206A): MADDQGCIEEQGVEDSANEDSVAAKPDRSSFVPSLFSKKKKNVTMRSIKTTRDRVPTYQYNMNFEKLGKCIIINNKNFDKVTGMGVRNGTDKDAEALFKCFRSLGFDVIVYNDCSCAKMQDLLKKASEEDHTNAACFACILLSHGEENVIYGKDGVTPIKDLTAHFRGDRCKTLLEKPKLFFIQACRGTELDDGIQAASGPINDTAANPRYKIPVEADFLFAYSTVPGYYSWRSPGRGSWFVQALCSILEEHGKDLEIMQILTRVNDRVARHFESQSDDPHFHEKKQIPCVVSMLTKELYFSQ
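Material: Procaspase-7 triple mutant (PC-7 D3A) | Quantity: 2 µM procaspase-7 mutant as dispensed | Reagent: DEVD-pNA substrate | Times: 1 h preincubation, 2 h reaction | Technique: 405 nm absorbance of p-nitroaniline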
MsrA inhibitor: inhibitors of bovine MsrA; AID 651718; inhibition, % at 15.5 µM; purified bovine MsrA, absorbance read-out; 360,000 compounds, 0.75% hits; in the data active means inhibition above about 4.5%
proCasp3 act: procaspase-3 (human) activation | P42574 | recombinant procaspase-3 D3A, Ac-DEVD-pNA absorbance 405 nm | activation, % at 8.5 µM | 330,000 compounds, 0.11% hits | AID 463141;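 active means activation above the mean of all tested compounds plus 3 SD, cut at about 21% in these data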
Target sequence (P42574 whole entry D9A/D28A/D175A): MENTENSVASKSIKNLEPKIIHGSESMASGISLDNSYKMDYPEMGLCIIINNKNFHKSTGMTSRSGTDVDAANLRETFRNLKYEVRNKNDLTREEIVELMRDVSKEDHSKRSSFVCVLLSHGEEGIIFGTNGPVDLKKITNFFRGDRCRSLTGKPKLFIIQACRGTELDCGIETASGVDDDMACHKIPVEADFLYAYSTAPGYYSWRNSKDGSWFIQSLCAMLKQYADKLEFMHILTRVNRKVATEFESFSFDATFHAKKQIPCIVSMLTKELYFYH
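Assay system: Procaspase-3 D3A mutant, all three cleavage aspartates alanine. Buffer or medium: Zinc-free HEPES saline buffer with Triton X-100. Times: 1 h compound preincubation, 2 h substrate hydrolysis at 25 °C. Measured by: 405 nm absorbance of p-nitroaniline, reads at 0 and 120 min. Read-out basis: percent activation relative to control range. Replicates: singlicate.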
MsrA activ conf: bovine methionine sulfoxide reductase A activation confirmed; purified bovine MsrA, absorbance read-out; activation, % at 10.6 µM; shares compounds with bovine MsrA act; 1,000 compounds, 12% hits; in the data active means activation above about 4%;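 further: enzyme coupled to thioredoxin and thioredoxin reductase with NADPH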
Numbers stand for hits; . = inactive; / = no result given. An excerpt weighted towards active compounds, which were near 1.5% of everything screened.

SMILES	bovine MsrA act	Tb MetRS inh	procasp7 counter	MsrA inhibitor	proCasp3 act	MsrA activ conf
N#C/C(=C/c1ccc(Sc2nc3ccccc3[nH]2)o1)c1cccc(F)c1	.	.	.	.	.	/
CCCOc1ccc(-c2nc(=S)[nH][nH]2)cc1	9.2	.	.	.	.	.
COC(=O)C1=C(C)N(CC(C)C)C(=S)NC1c1cccc(Br)c1 (centres undefined)	/	/	/	.	/	/
CN(Cc1ccccc1)C(=O)c1cccc(NC(=O)C2CCCN(C(=O)OC(C)(C)C)C2)c1 (centres undefined)	7.7	.	.	.	.	.
COc1ccc(-c2csc(/C(C#N)=C/Nc3ccc4c(c3)OCCO4)n2)cc1	.	.	.	.	.	/
O=C(Cn1nnc(N2CCOCC2)n1)NN=Cc1ccccc1Cl	/	/	/	.	/	/
CC(Sc1nnc(-c2ccco2)n1C)C(=O)NC1CCCC1 (centres undefined)	17	.	.	.	.	.
O=C1C=C(Nc2ccccc2)CC(c2ccccc2)C1 (centres undefined)	.	.	.	.	.	/
CCOc1ccc(-c2nc(-c3ccc(OC)cc3)no2)cc1OCC	7.9	.	.	.	.	.
Cn1c(SCC(=O)NC2CCCC2)nnc1-c1ccco1	.	.	.	.	.	/
CCCCNC(=O)Nc1nc2ccc(CC)cc2s1	.	.	.	.	.	/
C[C@H](O)[C@@H]1C(=O)N2CCc3c([nH]c4ccccc34)[C@@H]2C[C@@H]1N(C)C(=O)Nc1ccccc1	.	.	/	.	/	/
Cc1ccc(NC(=O)C(C)c2ccc([N+](=O)[O-])cc2)cc1Cl (centres undefined)	20	.	.	.	.	.
NC1=C(Cl)C(=O)c2ccc(S(N)(=O)=O)cc2C1=O	24	.	/	.	/	14
CCCS(=O)(=O)N1CCCC(C(=O)N2CCC(Cc3ccccc3)CC2)C1 (centres undefined)	7.7	.	.	.	.	.
COc1ccc2c(c1)[C@@H](NC(=O)c1ccncc1)[C@H](C)[C@H]2c1ccccc1	/	/	/	.	/	/
CCC(C)Sc1nc2ccccc2c(=O)[nH]1 (centres undefined)	15	.	.	.	.	.
Nc1[nH]c(C(=O)c2ccc(Br)cc2)c(-c2ccncc2)c1C(=O)NCCc1c[nH]c2ccccc12	/	/	/	.	/	/
COC(=O)c1cc2c(c3c4cc(F)ccc4n(S(=O)(=O)c4cccc(C)c4)c13)C(=O)N(C)C2	/	/	/	.	/	/
COCC(=O)Nc1cccc2ccccc12	11	.	.	.	.	.
CCN1CCN(C2=C(NS(=O)(=O)c3ccc(Br)cc3)C(=O)c3ccccc3C2=O)CC1	8.2	.	.	.	.	.
O=C1CCC(C(=O)N2CCCC2)CN1Cc1cccc(C(F)(F)F)c1 (centres undefined)	9.8	.	.	.	.	.
Cc1ccccc1-c1ccc2c(c1)[C@@H]1C[C@H]3[C@@H](CN1CC2)[C@H](C)OC(C1CCCCC1)N3C (some centres undefined)	/	/	/	.	/	/
CCOC(=O)C1CCCN(C/C=C/c2ccccc2[N+](=O)[O-])C1 (centres undefined)	7.9	.	.	.	.	.
C/C(=N\Nc1cccc([N+](=O)[O-])c1)c1cc2ccccc2o1	.	.	.	.	.	/
SMILES	bovine MsrA act	Tb MetRS inh	procasp7 counter	MsrA inhibitor	proCasp3 act	MsrA activ conf
CCN(CCCNC(=O)CCn1c(=S)[nH]c2cc3c(cc2c1=O)OCO3)c1cccc(C)c1	8.1	.	.	.	.	.
CCOC(=O)C1=CC[C@@H](c2cccc(C)c2)N(S(=O)(=O)c2ccc(C)cc2)[C@H]1C(=O)OCC	9.9	.	.	.	.	.
O=C(O)c1ccc(COc2ccccc2/C=C2\NC(=O)N(Cc3ccccc3F)C2=O)cc1	.	.	.	.	.	/
O=c1ccsn1Cc1ccccc1	18	.	.	.	.	5.6
CN1CCN(C(=O)c2ccc(-c3cccs3)s2)CC1	.	.	.	.	.	/
CCc1nn(CC(=O)NCCCN2CCOCC2)c(=O)c2cc3cc(F)ccc3n12	7.9	.	.	.	.	.
NC1=C(Cl)C(=O)c2ccccc2C1=O	18	.	/	.	/	12
O=C(COC(=O)c1cc(F)cc(F)c1)Nc1cccnc1Cl	9.1	.	.	.	.	.
COc1cc(OC)cc(-c2noc([C@@H]3O[C@H](CO)[C@H](O)[C@H](O)[C@H]3O)n2)c1	.	.	/	.	/	/
O=C(NCc1ccco1)/C(=C\C=C\c1ccccc1)NC(=O)c1ccco1	.	.	.	.	.	/
CCOc1ccc(N2CC(C(=O)NCCCN3CCOCC3)CC2=O)cc1 (centres undefined)	9.1	.	.	.	.	.
S=C(NCc1cccnc1)Nc1cccc(Cl)c1	.	.	.	.	.	/
Cn1c(SCCOc2ccccc2Cl)nnc1-c1ccncc1	8.5	.	.	.	.	.
COc1cccc(-c2cc(C(F)(F)F)n3nc(N)nc3n2)c1	14	.	.	.	.	.
CCOC(=O)N[C@H](C(=O)N1CCC[C@H]1C(=O)NC1CCCC1)c1ccccc1	/	/	/	.	/	/
C/C=C/C=N\NC(=O)c1ccncc1	14.7	.	.	.	.	.
Fc1ccc(-c2nc3ccc(Br)cn3c2Cc2cccc(F)c2)cc1	.	.	/	.	/	/
O=C(c1cccc([N+](=O)[O-])c1)c1cc2ccccc2o1	8.8	.	.	.	.	.
Cc1cc(C)c2c(n1)nn1c(N3CCN(c4ccccc4C)CC3)cc(C)nc21	7.7	.	.	.	.	.
CCOC(=O)C1=CC[C@@H](c2ccccc2Cl)N(S(=O)(=O)c2ccc(C)cc2)[C@H]1C(=O)OCC	.	.	.	.	.	/
Cc1cc(N/C(=C\C(=O)c2ccccc2)c2ccccc2)ccc1Br	/	/	/	.	/	/
C[C@H](O)[C@@H]1CN2CCc3ccc(-c4ccc5c(c4)OCO5)cc3[C@@H]2C[C@@H]1N(C)C(=O)c1ccco1	/	/	/	.	/	/
O=C(CCC(=O)c1ccc(Br)cc1)Nc1cccnc1	.	.	.	.	.	/
COc1ccc(S(=O)(=O)N2CCC(C(=O)N3CCOCC3)CC2)cc1Cl	8.0	.	.	.	.	.
CCc1ccc2[nH]c(=O)c(C(c3nnnn3CC3CCCO3)N3CCCc4ccccc43)cc2c1 (centres undefined)	.	.	.	.	.	/
Cc1csc(SCC(=O)c2c(N)n(C)c(=O)n(C)c2=O)n1	9.7	.	.	.	.	.
C[C@H](CO)N1C[C@H](C)[C@@H](CN(C)C(=O)Nc2ccnc(N3CCOCC3)c2)OCc2cn(nn2)CCCC1=O	/	/	/	.	/	/
Clc1ccc(C2=NN(c3ccccc3)C(c3ccco3)C2)cc1 (centres undefined)	.	.	.	.	.	/
Cc1cc(C)c(C2=NOC3c4ccccc4OCC23)c(C)c1 (centres undefined)	/	/	/	.	/	/
C=CCc1ccccc1OCC(O)CN1CCN(c2ccc(C)cc2)CC1 (centres undefined)	9.3	.	.	.	.	.
